Columns and labels:
Aldehyde oxidase [1] = biological target: T1, Aldehyde oxidase (Homo sapiens, UniProt Q06278); experiment: Retention time in cryopreserved human hepatocytes assessed as aldehyde oxidase-mediated metabolite formation treated with 10 uM of carbazeran by LC-MS extracted ion chromatogram analysis; type: ADME, cell-based, Hepatocyte
T1 sequence (Q06278 whole entry): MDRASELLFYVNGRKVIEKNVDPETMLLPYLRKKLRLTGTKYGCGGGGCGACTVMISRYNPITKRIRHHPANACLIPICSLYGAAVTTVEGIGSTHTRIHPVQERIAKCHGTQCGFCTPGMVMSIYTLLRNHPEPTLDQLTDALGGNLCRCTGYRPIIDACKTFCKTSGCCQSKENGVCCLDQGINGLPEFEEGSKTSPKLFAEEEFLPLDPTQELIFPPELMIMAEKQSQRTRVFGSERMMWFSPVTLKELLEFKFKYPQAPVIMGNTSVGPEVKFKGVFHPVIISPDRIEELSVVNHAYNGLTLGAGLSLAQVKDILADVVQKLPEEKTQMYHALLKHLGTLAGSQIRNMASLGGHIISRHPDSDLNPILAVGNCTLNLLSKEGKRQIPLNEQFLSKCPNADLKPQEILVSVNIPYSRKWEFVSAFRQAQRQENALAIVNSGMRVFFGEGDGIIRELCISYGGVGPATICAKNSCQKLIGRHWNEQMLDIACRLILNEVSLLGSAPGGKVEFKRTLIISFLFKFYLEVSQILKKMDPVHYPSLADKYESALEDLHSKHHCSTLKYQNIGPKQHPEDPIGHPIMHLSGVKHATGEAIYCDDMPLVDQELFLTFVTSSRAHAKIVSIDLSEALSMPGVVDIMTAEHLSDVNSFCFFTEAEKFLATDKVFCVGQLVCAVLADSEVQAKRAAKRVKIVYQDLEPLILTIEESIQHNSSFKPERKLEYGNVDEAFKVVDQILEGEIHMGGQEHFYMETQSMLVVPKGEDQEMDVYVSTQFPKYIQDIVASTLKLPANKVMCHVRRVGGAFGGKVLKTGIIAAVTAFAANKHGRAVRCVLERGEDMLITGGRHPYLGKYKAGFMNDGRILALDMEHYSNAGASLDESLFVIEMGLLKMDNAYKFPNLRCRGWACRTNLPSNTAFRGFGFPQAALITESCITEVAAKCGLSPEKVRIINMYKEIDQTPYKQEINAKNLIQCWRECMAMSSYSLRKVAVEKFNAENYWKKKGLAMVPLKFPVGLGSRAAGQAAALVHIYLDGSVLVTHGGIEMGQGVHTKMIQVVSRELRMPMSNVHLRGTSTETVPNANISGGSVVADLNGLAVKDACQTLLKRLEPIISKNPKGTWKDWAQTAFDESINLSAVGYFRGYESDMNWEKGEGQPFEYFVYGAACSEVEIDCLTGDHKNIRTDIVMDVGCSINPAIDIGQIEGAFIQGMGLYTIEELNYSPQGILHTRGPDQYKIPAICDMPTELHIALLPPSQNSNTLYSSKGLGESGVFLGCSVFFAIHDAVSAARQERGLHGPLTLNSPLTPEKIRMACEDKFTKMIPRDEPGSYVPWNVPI
How it was run: (§1)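 Cryopreserved human hepatocytes (lot OOO) were thawed for ~2 min at 37°C, diluted 1/50 in warm recovery medium or WME, spun at 100 x g for 6 min, and resuspended in WME at a final 2.0 x 10^6 cells/mL. They were incubated with 10 µM substrate for 120 min at 37°C. Reactions were stopped with two volumes of cold acetonitrile, then spun, dried under N2 and reconstituted. Read-out was positive-ESI Orbitrap LC-MS extracted ion chromatograms.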

Aldehyde oxidase [2] = biological target: T1, Aldehyde oxidase; experiment: Retention time in cryopreserved human hepatocytes assessed as aldehyde oxidase-mediated metabolite formation treated with 10 uM of O6-benzylguanine by LC-MS extracted ion chromatogram analysis; type: ADME, cell-based, Hepatocyte; how it was run: as §1
Aldehyde oxidase [3] = biological target: T1, Aldehyde oxidase; experiment: Drug level in cryopreserved human hepatocytes assessed as aldehyde oxidase-mediated metabolite formation treated with 10 uM of BIBU1476 by LC-MS extracted ion chromatogram analysis; type: ADME, cell-based, Hepatocyte
Aldehyde oxidase [4] = biological target: T1, Aldehyde oxidase; experiment: Drug level in cryopreserved human hepatocytes assessed as aldehyde oxidase-mediated metabolite formation treated with 10 uM of BIBX1382 by LC-MS extracted ion chromatogram analysis; type: ADME, cell-based, Hepatocyte; how it was run: as §1
Aldehyde oxidase [5] = biological target: T1, Aldehyde oxidase; experiment: Drug metabolism in cryopreserved human hepatocytes assessed as aldehyde oxidase-mediated 3-(8-(3-chloro-4-fluorophenylamino)-6-oxo-6,7-dihydropyrimido[5,4-d]pyrimidin-2-ylamino)pent-4-en-1-ylium formation at 10 uM by LC-MS extracted ion chromatogram analysis; type: ADME, cell-based, Hepatocyte; how it was run: as §1
Aldehyde oxidase [6] = biological target: T1, Aldehyde oxidase; experiment: Drug metabolism in cryopreserved human hepatocytes assessed as aldehyde oxidase-mediated parent compound retention time at 10 uM by LC-MS extracted ion chromatogram analysis; type: ADME, cell-based, Hepatocyte
How it was run: as §1, with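 “cells/mL.” for “cells/mL. They were incubated with 10 µM substrate for 120 min at 37°C.”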

Aldehyde oxidase [7] = biological target: T1, Aldehyde oxidase; experiment: Drug metabolism in cryopreserved human hepatocytes assessed as aldehyde oxidase-mediated 8-(3-chloro-4-fluorophenylamino)-2-imino-6-oxo-2,3,5,6-tetrahydropyrimido[5,4-d]pyrimidin-3-ium formation at 10 uM by LC-MS extracted ion chromatogram analysis; type: ADME, cell-based, Hepatocyte; how it was run: as §1
Aldehyde oxidase [8] = biological target: T1, Aldehyde oxidase; experiment: Drug metabolism in cryopreserved human hepatocytes assessed as aldehyde oxidase-mediated N-(but-1-en-2-yl)-8-(3-chloro-4-fluorophenylamino)-6-oxo-6,7-dihydropyrimido[5,4-d]pyrimidin-2-aminium formation at 10 uM by LC-MS extracted ion chromatogram analysis; type: ADME, cell-based, Hepatocyte; how it was run: as §1
Aldehyde oxidase [9] = biological target: T1, Aldehyde oxidase; experiment: Retention time in cryopreserved human hepatocytes assessed as aldehyde oxidase-mediated metabolite formation treated with 10 uM of zaleplon by LC-MS extracted ion chromatogram analysis; type: ADME, cell-based, Hepatocyte
How it was run: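 Cryopreserved human hepatocytes (Lot OOO), thawed at 37°C, spun at 100 x g, resuspended in Williams' Medium E, then incubated at 2.0 x 10^6 cells/mL with 10 µM substrate for 120 min at 37°C. Quenched with two volumes of cold acetonitrile, centrifuged, supernatant dried under N2 and reconstituted in 85:15 water/acetonitrile (0.1% formic acid). Analysed by high-resolution ESI-positive Orbitrap LC-MS using extracted ion chromatograms.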

Aldehyde oxidase [10] = biological target: T1, Aldehyde oxidase; experiment: Retention time in cryopreserved human hepatocytes assessed as aldehyde oxidase-mediated metabolite formation treated with 10 uM of XK-469 by LC-MS extracted ion chromatogram analysis; type: ADME, cell-based, Hepatocyte; how it was run: as §1
clinical = conditions: human, in vivo
Aldehyde oxidase [11] = biological target: T1, Aldehyde oxidase; experiment: Drug metabolism in cryopreserved human hepatocytes assessed as aldehyde oxidase-mediated metabolite formation at 10 uM by LC-MS extracted ion chromatogram analysis in presence of hydralazine
[12] = Oral bioavailability in human; type: ADME, organism-based; conditions: in vivo
Aldehyde oxidase [13] = biological target: T1, Aldehyde oxidase; experiment: Drug metabolism in cryopreserved human hepatocytes assessed as aldehyde oxidase-mediated 8-(3-chloro-4-fluorophenylamino)-2-imino-2,3-dihydropyrimido[5,4-d]pyrimidin-3-ium formation at 10 uM by LC-MS extracted ion chromatogram analysis; type: ADME, cell-based, Hepatocyte; how it was run: as §1
Aldehyde oxidase [14] = biological target: T1, Aldehyde oxidase; experiment: Drug metabolism in cryopreserved human hepatocytes assessed as aldehyde oxidase-mediated 3-(8-(3-chloro-4-fluorophenylamino)pyrimido[5,4-d]pyrimidin-2-ylamino)pent-4-en-1-ylium formation at 10 uM by LC-MS extracted ion chromatogram analysis; type: ADME, cell-based, Hepatocyte; how it was run: as §1
Aldehyde oxidase [15] = biological target: T1, Aldehyde oxidase; experiment: Drug metabolism in cryopreserved human hepatocytes assessed as aldehyde oxidase-mediated N-(but-1-en-2-yl)-8-(3-chloro-4-fluorophenylamino)pyrimido[5,4-d]pyrimidin-2-aminium formation at 10 uM by LC-MS extracted ion chromatogram analysis; type: ADME, cell-based, Hepatocyte; how it was run: as §1

CCNC(=O)OC1CCN(c2n[nH]c(=O)c3cc(OC)c(OC)cc23)CC1
Retention_time (Aldehyde oxidase [1]): 13.9 min

Nc1nc(OCc2ccccc2)c2[nH]c(O)nc2n1
Retention_time (Aldehyde oxidase [2]): 12.5 min

N=c1nc2c(Nc3ccc(F)c(Cl)c3)nc(=O)[nH]c2c[nH]1
Drug metabolism (Aldehyde oxidase [3]): metabolite_detected

C=C(CC)Nc1ncc2nc(=O)[nH]c(Nc3ccc(F)c(Cl)c3)c2n1
Drug metabolism (Aldehyde oxidase [3]): metabolite_detected

Nc1ncc2ncnc(Nc3ccc(F)c(Cl)c3)c2n1
Drug metabolism (Aldehyde oxidase [4]): metabolite_detected

CN1CCC(Nc2ncc3nc(=O)[nH]c(Nc4ccc(F)c(Cl)c4)c3n2)CC1
Drug metabolism (Aldehyde oxidase [5]): metabolite_detected
Retention time (Aldehyde oxidase [6]): 10.7 min
Drug metabolism (Aldehyde oxidase [7]): metabolite_detected
Drug metabolism (Aldehyde oxidase [8]): metabolite_detected

C=C(CC)Nc1ncc2ncnc(Nc3ccc(F)c(Cl)c3)c2n1
Drug metabolism (Aldehyde oxidase [4]): metabolite_detected

CCN(C(C)=O)c1cccc(-c2cc(=O)[nH]c3c(C#N)cnn23)c1
Retention_time (Aldehyde oxidase [9]): 12.7 min

C[C@@H](Oc1ccc(OC2N=c3cc(Cl)ccc3=NC2=O)cc1)C(=O)O (some centres undefined)
Retention_time (Aldehyde oxidase [10]): 15.7 min

C=CC(CC)Nc1ncc2nc(=O)[nH]c(Nc3ccc(F)c(Cl)c3)c2n1 (centres undefined)
Drug metabolism (Aldehyde oxidase [3]): metabolite_detected

C=CC(CC)Nc1ncc2ncnc(Nc3ccc(F)c(Cl)c3)c2n1 (centres undefined)
Drug metabolism (Aldehyde oxidase [4]): metabolite_detected

Nc1nc(OCc2ccccc2)c2[nH]cnc2n1 [6-O-BENZYLGUANINE]
clearance (clinical): 0.936 L/h/kg
Retention_time (Aldehyde oxidase [6]): 10.5 min
Drug metabolism (Aldehyde oxidase [11]): metabolite_not_detected

CCNC(=O)OC1CCN(c2nncc3cc(OC)c(OC)cc23)CC1 [CARBAZERAN]
bioavailability [12]: < 5%

CN1CCC(Nc2ncc3ncnc(Nc4ccc(F)c(Cl)c4)c3n2)CC1 [FALNIDAMOL]
clearance (clinical): 1.5 L/h/kg
Retention time (Aldehyde oxidase [6]): 12.5 min
Drug metabolism (Aldehyde oxidase [13]): metabolite_detected
bioavailability [12]: 2%
Drug metabolism (Aldehyde oxidase [14]): metabolite_detected
Drug metabolism (Aldehyde oxidase [11]): metabolite_not_detected
Drug metabolism (Aldehyde oxidase [15]): metabolite_detected

C[C@@H](Oc1ccc(Oc2cnc3ccc(Cl)cc3n2)cc1)C(=O)O [R(+)XK469]
clearance (clinical): < 0.06 L/h/kg
Retention_time (Aldehyde oxidase [6]): 17.4 min

CCN(C(C)=O)c1cccc(-c2ccnc3c(C#N)cnn23)c1 [ZALEPLON]
clearance (clinical): 0.942 L/h/kg
Retention_time (Aldehyde oxidase [6]): 14.5 min

Source: ChEMBL document CHEMBL3525972, “Characterization of aldehyde oxidase enzyme activity in cryopreserved human hepatocytes” (Drug Metab Dispos, 2012)
